This passage reports inhibition, IC50 and Activity results from ChEMBL document CHEMBL1153000, “Berbamine derivatives: a novel class of compounds for anti-leukemia activity” (Eur J Med Chem, 2009).

Each structure is given as a SMILES string. Calls of active or inactive are those of the source. No cut-off for these calls is given here.

For test [1], the system named is K562. Put plainly: Inhibition of NF-kappaB translocation from cytoplasm to nucleus in human imatinib-resistant K562 leukemia cells expressing p210Bcr/Ab assessed as disappearance of NF-kappaB p65/relA subunit nuclear level at 0.5 ug/ml after 24 hrs by Western blot analysis. It counts as functional, cell-based. In a few lines:
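Leukemia cells were exposed for 24 h (berbamine 8 µg/ml; derivatives 0.5 µg/ml). Nuclear levels of NF-κB p65/relA were analysed by immunoblot with lamin as the nuclear loading control, and total p65 was also assessed.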
On the technique in general: In western blotting, separated proteins are transferred to a membrane and probed.

Test [2] deals with K562. Put plainly: Cytotoxicity against human imatinib-resistant K562 leukemia cells expressing p210Bcr/Abl and MDR1 at 48 hrs by MTT assay. It counts as functional, cell-based. As to conditions: K562, 48 h. In a few lines: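 Cells were cultured with 100 µg/ml streptomycin at 37 °C in a humidified 95% air/5% CO2 incubator. Viability was read by MTT after 48 h exposure and counts were taken by hemocytometer. IC50 is the mean of three independent determinations.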

Test [3] has as its system K562. The experiment in a line: Inhibition of NF-kappaB translocation from cytoplasm to nucleus in human imatinib-resistant K562 leukemia cells expressing p210Bcr/Ab assessed as disappearance of NF-kappaB p65/relA subunit nuclear level at 0.5 ug/ml after 24 hrs by Western blot analysis.
Test [4] has as its system K562. Put plainly: Induction of apoptosis in human imatinib-resistant K562 leukemia cells expressing p210Bcr/Abl at 2 ug/ml after 48 hrs by flow cytometry. It counts as functional. In a few lines: (§1)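 K562-R cells (MDR1-expressing) were treated with 1.0 or 2.0 µg/ml for 48 h, then harvested, PBS-washed, fixed in ice-cold 70% ethanol at 4 °C overnight, and stained with 50 µg/ml propidium iodide. Flow cytometry gave the percentage of cells in G0/G1, S and G2/M, with the sub-G1 fraction scored as apoptotic.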

In test [5] the test system is K562. Put plainly: Cell cycle arrest in human imatinib-resistant K562 leukemia cells expressing p210Bcr/Ab assessed as accumulation at G0/G1 phase at 2 ug/ml after 48 hrs by flow cytometry. It counts as functional. Summed up:
as §1

The subject of test [6] is K562. Put plainly: Induction of apoptosis in human imatinib-resistant K562 cells expressing p210Bcr/Abl at 1 ug/ml after 48 hrs by flow cytometry. It counts as functional. In a few lines:
as §1
In general terms: In flow cytometry, cells or beads pass a laser one at a time.

The subject of test [7] is K562. The experiment in a line: Cell cycle arrest in human imatinib-resistant K562 leukemia cells expressing p210Bcr/Ab assessed as accumulation at S phase at 2 ug/ml after 48 hrs by flow cytometry. It counts as functional. In a few lines:
as §1

Test [8] relates to K562. Put plainly: Cell cycle arrest in human imatinib-resistant K562 leukemia cells expressing p210Bcr/Ab assessed as accumulation at G0/G1 phase at 1 ug/ml after 48 hrs by flow cytometry. It counts as functional. In a few lines:
as §1

For test [9], the system named is K562. Put plainly: Cell cycle arrest in human imatinib-resistant K562 leukemia cells expressing p210Bcr/Ab assessed as accumulation at S phase at 1 ug/ml after 48 hrs by flow cytometry. It counts as functional. Summed up: as §1
Test [10] relates to K562. The experiment in a line: Cell cycle arrest in human imatinib-resistant K562 leukemia cells expressing p210Bcr/Ab assessed as accumulation at G2/M phase at 1 ug/ml after 48 hrs by flow cytometry. It counts as functional. Summed up: as §1
Test [11] deals with K562. Put plainly: Cell cycle arrest in human imatinib-resistant K562 cells assessed as accumulation at G2/M phase at 2 ug/ml after 48 hrs by flow cytometry. It counts as functional. In a few lines:
as §1

As for `COc1cc2c3cc1Oc1c(OC)c(OC)cc4c1[C@@H](Cc1ccc(OC(=O)c5ccc(Cl)cc5)c(c1)Oc1ccc(cc1)C[C@@H]3N(C)CC2)N(C)CC4`, the inhibition entry in test [1] and in test [3] was “Active” in each case. For the same compound, the IC50 in test [2] worked out at 980 nM. In [2], `COc1cc2c3cc1Oc1c(OC)c(OC)cc4c1[C@@H](Cc1ccc(OC(=O)c5ccccc5)c(c1)Oc1ccc(cc1)C[C@@H]3N(C)CC2)N(C)CC4` gave an IC50 of 2160 nM. The same measure, in the same setting: the figure for `COc1cc2c3cc1Oc1c(OC)c(OC)cc4c1[C@@H](Cc1ccc(OCc5ccc(Br)cc5)c(c1)Oc1ccc(cc1)C[C@@H]3N(C)CC2)N(C)CC4` is 710 nM; for `COc1cc2c3cc1Oc1c(OC)c(OC)cc4c1[C@@H](Cc1ccc(OC(=O)c5ccco5)c(c1)Oc1ccc(cc1)C[C@@H]3N(C)CC2)N(C)CC4` it is 2780 nM; for `COc1cc2c3cc1Oc1c(OC)c(OC)cc4c1[C@@H](Cc1ccc(OCc5ccc(Cl)nc5)c(c1)Oc1ccc(cc1)C[C@@H]3N(C)CC2)N(C)CC4` it is 400 nM. Consider `COc1cc2c3cc1Oc1c(OC)c(OC)cc4c1[C@@H](Cc1ccc(OC(=O)c5cccc(CCl)c5)c(c1)Oc1ccc(cc1)C[C@@H]3N(C)CC2)N(C)CC4`, for which, in [2], the IC50 amounted to 500 nM. Still for that read-out and setting: as for `COc1cc2c3cc1Oc1c(OC)c(OC)cc4c1[C@@H](Cc1ccc(OC(=O)Cc5ccccc5)c(c1)Oc1ccc(cc1)C[C@@H]3N(C)CC2)N(C)CC4`, the figure is 2230 nM; as for `COc1cc2c3cc1Oc1c(OC)c(OC)cc4c1[C@@H](Cc1ccc(OC(=O)c5ccccc5Cl)c(c1)Oc1ccc(cc1)C[C@@H]3N(C)CC2)N(C)CC4`, 600 nM; as for `COc1cc2c3cc1Oc1c(OC)c(OC)cc4c1[C@@H](Cc1ccc(OS(=O)(=O)c5ccccc5)c(c1)Oc1ccc(cc1)C[C@@H]3N(C)CC2)N(C)CC4`, 1990 nM. The same measure, in the same setting: the figure for `COc1cc2c3cc1Oc1c(OC)c(OC)cc4c1[C@@H](Cc1ccc(OC(=O)Cc5cc(F)c(F)cc5F)c(c1)Oc1ccc(cc1)C[C@@H]3N(C)CC2)N(C)CC4` is 3020 nM.

In the case of `COc1cc2c3cc1Oc1c(OC)c(OC)cc4c1[C@@H](Cc1ccc(OC(=O)c5cc(OC)c(OC)c(OC)c5)c(c1)Oc1ccc(cc1)C[C@@H]3N(C)CC2)N(C)CC4`, the inhibition result in test [1] and in [3] was “Active” in each case. Also, in test [2], the IC50 was determined as 690 nM. In test [2], `CCOCCCCOc1ccc2cc1Oc1ccc(cc1)C[C@H]1c3cc(c(OC)cc3CCN1C)Oc1c(OC)c(OC)cc3c1[C@@H](C2)N(C)CC3` came in with an IC50 of 4080 nM.

Compound `COc1cc2c3cc1Oc1c(OC)c(OC)cc4c1[C@@H](Cc1ccc(OC(=O)c5ccc([N+](=O)[O-])cc5)c(c1)Oc1ccc(cc1)C[C@@H]3N(C)CC2)N(C)CC4` [E6 BERBAMINE] registered an IC50 in test [2] of 2130 nM. This IC50 lies about 1.9-fold lower than the previous one. Take `COc1cc2c3cc1Oc1c(OC)c(OC)cc4c1[C@@H](Cc1ccc(OC(=O)c5cccc(F)c5)c(c1)Oc1ccc(cc1)C[C@@H]3N(C)CC2)N(C)CC4`: it took 1970 nM to reach half-maximal inhibition in test [2] (IC50).

Take `COc1cc2c3cc1Oc1c(OC)c(OC)cc4c1[C@@H](Cc1ccc(OC(=O)c5ccccc5C)c(c1)Oc1ccc(cc1)C[C@@H]3N(C)CC2)N(C)CC4`: the Activity was determined as 51.91% in [4]; 20.04% in test [5]; 31.71% in test [6]; 22.89% in test [7]; 32.37% in [8]; 29.28% in test [9]. Further, the Activity in [10] stood at 7.3%; in test [11] it was 6.01%. Moreover, the inhibition entry in test [1] and in test [3] was “Active” throughout. The compound also registered an IC50 in test [2] of 690 nM.

Consider `COc1cc2c3cc1Oc1c(OC)c(OC)cc4c1[C@@H](Cc1ccc(O)c(c1)Oc1ccc(cc1)C[C@@H]3N(C)CC2)N(C)CC4` [BERBAMINE], for which the inhibition entry in test [1] and in test [3] was “Active” in each case. The compound further gave an IC50 in test [2] of 8930 nM. `C=C(C)C(=O)Oc1ccc2cc1Oc1ccc(cc1)C[C@H]1c3cc(c(OC)cc3CCN1C)Oc1c(OC)c(OC)cc3c1[C@@H](C2)N(C)CC3` gave an IC50 in test [2] of 3810 nM. The same measure, in the same setting: the figure for `CCOc1ccc2cc1Oc1ccc(cc1)C[C@H]1c3cc(c(OC)cc3CCN1C)Oc1c(OC)c(OC)cc3c1[C@@H](C2)N(C)CC3` is 3140 nM. On to `COc1ccc(C(=O)Oc2ccc3cc2Oc2ccc(cc2)C[C@H]2c4cc(c(OC)cc4CCN2C)Oc2c(OC)c(OC)cc4c2[C@@H](C3)N(C)CC4)cc1`, for which the inhibition result in test [1] and in test [3] was “Active” each time. This compound yielded an IC50 in [2] of 550 nM.

In [2], `COc1cc2c3cc1Oc1c(OC)c(OC)cc4c1[C@@H](Cc1ccc(OCc5ccccc5)c(c1)Oc1ccc(cc1)C[C@@H]3N(C)CC2)N(C)CC4` returned an IC50 of 800 nM. In other words, the sub-micromolar range. The same measure, in the same setting: as for `COc1cc2c3cc1Oc1c(OC)c(OC)cc4c1[C@@H](Cc1ccc(OC(C)=O)c(c1)Oc1ccc(cc1)C[C@@H]3N(C)CC2)N(C)CC4`, the figure is 6600 nM. Take `COc1cc2c3cc1Oc1c(OC)c(OC)cc4c1[C@@H](Cc1ccc(OC(=O)C(C)(C)C)c(c1)Oc1ccc(cc1)C[C@@H]3N(C)CC2)N(C)CC4`: the IC50 in test [2] came to 1010 nM. In the case of `COc1cc2c3cc1Oc1c(OC)c(OC)cc4c1[C@@H](Cc1ccc(OC(=O)c5ccccc5Br)c(c1)Oc1ccc(cc1)C[C@@H]3N(C)CC2)N(C)CC4`, the IC50 in test [2] turned out to be 780 nM. This IC50 and that of the compound before are within 1.5-fold of each other. On the same count and under the same terms, the figure for `COc1cc2c3cc1Oc1c(OC)c(OC)cc4c1[C@@H](Cc1ccc(OCc5ccc([N+](=O)[O-])cc5)c(c1)Oc1ccc(cc1)C[C@@H]3N(C)CC2)N(C)CC4` is 360 nM; for `COc1cc2c3cc1Oc1c(OC)c(OC)cc4c1[C@@H](Cc1ccc(OC(=O)c5cc([N+](=O)[O-])cc([N+](=O)[O-])c5)c(c1)Oc1ccc(cc1)C[C@@H]3N(C)CC2)N(C)CC4` it is 3750 nM. In turn, `COc1cc2c3cc1Oc1c(OC)c(OC)cc4c1[C@@H](Cc1ccc(OS(C)(=O)=O)c(c1)Oc1ccc(cc1)C[C@@H]3N(C)CC2)N(C)CC4` displayed an IC50 in test [2] of 4740 nM. Still for that read-out and setting: the figure for `COc1cc2c3cc1Oc1c(OC)c(OC)cc4c1[C@@H](Cc1ccc(OC(=O)c5ccc(Br)cc5)c(c1)Oc1ccc(cc1)C[C@@H]3N(C)CC2)N(C)CC4` is 400 nM; for `COc1cc2c3cc1Oc1c(OC)c(OC)cc4c1[C@@H](Cc1ccc(OC(=O)CCl)c(c1)Oc1ccc(cc1)C[C@@H]3N(C)CC2)N(C)CC4` it is 2700 nM. The same measure, in the same setting: the figure for `COc1cc2c3cc1Oc1c(OC)c(OC)cc4c1[C@@H](Cc1ccc(OC(=O)c5cc6ccccc6[nH]5)c(c1)Oc1ccc(cc1)C[C@@H]3N(C)CC2)N(C)CC4` is 460 nM. The same measure, in the same setting: the figure for `COc1cc2c3cc1Oc1c(OC)c(OC)cc4c1[C@@H](Cc1ccc(OCCCBr)c(c1)Oc1ccc(cc1)C[C@@H]3N(C)CC2)N(C)CC4` is 1660 nM; for `COc1cc2c3cc1Oc1c(OC)c(OC)cc4c1[C@@H](Cc1ccc(OC(=O)c5cccc(C(F)(F)F)c5)c(c1)Oc1ccc(cc1)C[C@@H]3N(C)CC2)N(C)CC4` it is 890 nM.

Compound `COc1cc2c3cc1Oc1c(OC)c(OC)cc4c1[C@@H](Cc1ccc(OCc5cc(OC)c(OC)c(OC)c5)c(c1)Oc1ccc(cc1)C[C@@H]3N(C)CC2)N(C)CC4` displayed an IC50 in test [2] of 1530 nM.

By IC50 is commonly meant the concentration that gives 50% inhibition.
